Published values gathered from unrelated publications.
Compare with care: the assays were run in different laboratories.

`COc1cc(OC)c2nccc(N3CCc4c(cc(Cn5ccnc5)cc4-c4cn(C)nc4C(F)(F)F)C3=O)c2c1` gave an MRT(0-inf) of 0.5 h (male CD-1 mouse, plasma; intravenous, 3 mg/kg).
The AUC(0-t) of `CCN(CC)C(=O)[C@@]1(c2ccccc2)C[C@H]1CN` is reported as 40000 ng·h/mL (male cynomolgus monkey, plasma; oral, 30 mg/kg).
The CC50 of `CCOP(=O)(OCC)[C@@H]1C[C@@H](n2cc(-c3ccccc3F)nn2)ON1C` is reported as over 250 µM (human T-lymphocyte; cell growth or viability; 72 h).
With `CCc1cc(OC)c2nccc(N3CCc4c(cc(Cn5ccnc5)cc4-c4cn(C)nc4C(F)(F)F)C3=O)c2c1` the MRT(0-inf) was 2.5 h (male CD-1 mouse, plasma; oral, 50 mg/kg).
The AUC(0-t) of `O=C(c1ccc(Oc2ccccc2)cc1Cl)c1c[nH]c2ncnc(N[C@@H]3CC[C@@H](CO)OC3)c12` is reported as 82700 ng·h/mL (cynomolgus monkey, plasma; oral, 10 mg/kg, single dose).
With `COc1ccc2nccc(N3CCc4c(cc(Cn5ccnc5)cc4-c4cn(C)nc4C(F)(F)F)C3=O)c2c1` the MRT(0-inf) was 0.6 h (male CD-1 mouse, plasma; intravenous, 3 mg/kg).
For `CCOP(=O)(OCC)[C@@H]1C[C@@H](n2cc(-c3ccccc3)nn2)ON1C` (racemic), the CC50 was over 250 µM (human T-lymphocyte; cell growth or viability; 72 h).
`c1ccc(-c2nc(N3CCC(c4ccccn4)C3)c3ccccc3n2)nc1` (stereo not shown) has an MRT(0-inf) of 5.9 h (female BALB/c mouse, plasma; oral, 12.5 mg/kg).
For `Nc1cc(CNC(=O)c2cc3[nH]ccc3cc2Cl)cc(C(F)(F)F)c1`, the viability was under 50% (HEK-293T; cell growth or viability; 100 µM, 24 h).
The AUC(0-t) of `CN(C(=O)n1cnc(-c2ccc[n+]([O-])c2)c1)C1CCCCC1` is reported as 452 ng·h/mL (male cynomolgus monkey, plasma; oral, 0.3 mg/kg).
